Laboratory results published in ChEMBL document CHEMBL1148061, “Antiplatelet aggregation principles of Dendrobium loddigesii” (J Nat Prod, 1994).

Columns and labels:
[1] = Antiplatelet activity against washed rabbit platelet assessed as inhibition of collagen-induced platelet aggregation at 20 ug/ml preincubated for 3 mins by turbidimetric method; assay type: functional, Oryctolagus cuniculus
Method in brief: (§1)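 Washed rabbit platelets from EDTA-anticoagulated platelet-rich plasma, 4.5×10^8/ml in Tyrode solution with 0.35% BSA, stirred at 1200 rpm at 37°. Turbidimetric read-out; % aggregation as means ± S.E. (n=3), Student's t test versus DMSO control.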

[2] = Antiplatelet activity against washed rabbit platelet assessed as inhibition of collagen-induced platelet aggregation at 5 ug/ml preincubated for 3 mins by turbidimetric method; assay type: functional, Oryctolagus cuniculus; method in brief: as §1
[3] = Antiplatelet activity against washed rabbit platelet assessed as inhibition of thrombin-induced platelet aggregation at 100 ug/ml preincubated for 3 mins by turbidimetric method; assay type: functional, Oryctolagus cuniculus; design: scale not given: the % may be the effect or the level left; method in brief: as §1
[4] = Antiplatelet activity against washed rabbit platelet assessed as inhibition of arachidonic acid-induced platelet aggregation at 10 ug/ml preincubated for 3 mins by turbidimetric method; values are per cent of control
[5] = Antiplatelet activity against washed rabbit platelet assessed as inhibition of collagen-induced platelet aggregation at 10 ug/ml preincubated for 3 mins by turbidimetric method; assay type: functional, Oryctolagus cuniculus; method in brief: as §1
[6] = Antiplatelet activity against washed rabbit platelet assessed as inhibition of platelet activating factor-induced platelet aggregation at 50 ug/ml preincubated for 3 mins by turbidimetric method; assay type: functional, Oryctolagus cuniculus; design: scale not given: the % may be the effect or the level left; method in brief: as §1
[7] = Antiplatelet activity against washed rabbit platelet assessed as inhibition of arachidonic acid-induced platelet aggregation at 100 ug/ml preincubated for 3 mins by turbidimetric method; assay type: functional, Oryctolagus cuniculus; design: scale not given: the % may be the effect or the level left; method in brief: as §1
[8] = Antiplatelet activity against washed rabbit platelet assessed as inhibition of arachidonic acid-induced platelet aggregation at 50 ug/ml preincubated for 3 mins by turbidimetric method; values are per cent of control
[9] = Antiplatelet activity against washed rabbit platelet assessed as inhibition of collagen-induced platelet aggregation at 100 ug/ml preincubated for 3 mins by turbidimetric method; assay type: functional, Oryctolagus cuniculus; design: scale not given: the % may be the effect or the level left; method in brief: as §1
[10] = Antiplatelet activity against washed rabbit platelet assessed as inhibition of arachidonic acid-induced platelet aggregation at 20 ug/ml preincubated for 3 mins by turbidimetric method; assay type: functional, Oryctolagus cuniculus; design: scale not given: the % may be the effect or the level left; method in brief: as §1
[11] = (§2) Antiplatelet activity against washed rabbit platelet assessed as inhibition of arachidonic acid-induced platelet aggregation preincubated for 3 mins by turbidimetric method; assay type: functional, cell-based; details: Oryctolagus cuniculus
Method in brief: (§3)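 Washed rabbit platelets, 4.5×10^8/ml in Tyrode–0.35% BSA, stirred at 1200 rpm at 37°. Compound preincubated 3 min (final DMSO 0.5%) before arachidonic acid 100 μM. Aggregation read turbidimetrically. Percent inhibition across concentrations given as means ± S.E. (n=3); IC50 taken from the concentration–response curve.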

[12] = tested on: Platelet; test: as §2; assay type: functional, cell-based; details: Oryctolagus cuniculus; method in brief: as §3
[13] = Antiplatelet activity against washed rabbit platelet assessed as inhibition of arachidonic acid-induced platelet aggregation at 5 ug/ml preincubated for 3 mins by turbidimetric method; values are per cent of control
[14] = Antiplatelet activity against washed rabbit platelet assessed as inhibition of collagen-induced platelet aggregation at 2 ug/ml preincubated for 3 mins by turbidimetric method; assay type: functional, Oryctolagus cuniculus; method in brief: as §1
[15] = Antiplatelet activity against washed rabbit platelet assessed as inhibition of platelet activating factor-induced platelet aggregation at 100 ug/ml preincubated for 3 mins by turbidimetric method; assay type: functional, Oryctolagus cuniculus; design: scale not given: the % may be the effect or the level left; method in brief: as §1
[16] = Antiplatelet activity against washed rabbit platelet assessed as inhibition of collagen-induced platelet aggregation at 50 ug/ml preincubated for 3 mins by turbidimetric method; assay type: functional, Oryctolagus cuniculus; design: scale not given: the % may be the effect or the level left; method in brief: as §1

IC50 [11] [µM]	SMILES	aggregation [1] [%]	aggregation [2] [%]	Activity [3] [%]	level, % of control [4] [%]	aggregation [5] [%]	Activity [6] [%]	Activity [7] [%]	level, % of control [8] [%]	Activity [9] [%]	Activity [10] [%]	Activity [12]	level, % of control [13] [%]	aggregation [14] [%]	Activity [15] [%]	Activity [16] [%]
61.8	COc1cc(CCc2cc(OC)c(O)c(OC)c2)ccc1O [MOSCATILIN]	19.6	58.4	85.3	52	42.3	72.1	0	0	0	36.4	Dose-dependent effect	78.7	78.5	24.7	0
11.2	COc1cc(CCc2cc(OC)c(OC(C)=O)c(OC)c2)ccc1OC(C)=O [MOSCATILIN DIACETATE]			93.4	0			0		12.8	0	Dose-dependent effect	33.9		36	

SMILES	IC50 [11] [µM]	aggregation [1] [%]	aggregation [2] [%]	Activity [3] [%]	level, % of control [4] [%]	aggregation [5] [%]	Activity [6] [%]	Activity [7] [%]	level, % of control [8] [%]	Activity [9] [%]	Activity [10] [%]	Activity [12]	level, % of control [13] [%]	aggregation [14] [%]	Activity [15] [%]	Activity [16] [%]
COc1cc(O)cc2ccc3cccc(O)c3c12 [MOSCATIN]	37.2	19.6	58.4	41	22.8	42.3	72.1	0	0	0	0	Dose-dependent effect	87.6	78.5	24.7	0
